Source: ChEMBL document CHEMBL3045866, “A novel family of insect-selective peptide neurotoxins targeting insect large-conductance calcium-activated K+ channels isolated from the venom of the theraphosid spider Eucratoscelus constrictus” (Mol Pharmacol, 2011)
Calls of active or inactive are those of the source. The calls are words filed in the database; no cut-off is given here. Bridge positions count the residues as written; N and C are the ends. Peptide text beside a SMILES is read from it.

Columns and labels:
[1] = biological target: Voltage-dependent calcium channel alpha-1 subunit (Blattella germanica) (UniProt O18323); assay: Inhibition of mid-low voltage activated Cav channel in Periplaneta americana (American cockroach) DUM neurons assessed as effect on voltage-dependent activation at 330 nM measured at holding potential -90 mV depolarized to +70 mV with 10 mV increments after 10 min by whole cell patch clamp assay
Sequence of Voltage-dependent calcium channel alpha-1 subunit (Blattella germanica) (O18323 as listed by the source): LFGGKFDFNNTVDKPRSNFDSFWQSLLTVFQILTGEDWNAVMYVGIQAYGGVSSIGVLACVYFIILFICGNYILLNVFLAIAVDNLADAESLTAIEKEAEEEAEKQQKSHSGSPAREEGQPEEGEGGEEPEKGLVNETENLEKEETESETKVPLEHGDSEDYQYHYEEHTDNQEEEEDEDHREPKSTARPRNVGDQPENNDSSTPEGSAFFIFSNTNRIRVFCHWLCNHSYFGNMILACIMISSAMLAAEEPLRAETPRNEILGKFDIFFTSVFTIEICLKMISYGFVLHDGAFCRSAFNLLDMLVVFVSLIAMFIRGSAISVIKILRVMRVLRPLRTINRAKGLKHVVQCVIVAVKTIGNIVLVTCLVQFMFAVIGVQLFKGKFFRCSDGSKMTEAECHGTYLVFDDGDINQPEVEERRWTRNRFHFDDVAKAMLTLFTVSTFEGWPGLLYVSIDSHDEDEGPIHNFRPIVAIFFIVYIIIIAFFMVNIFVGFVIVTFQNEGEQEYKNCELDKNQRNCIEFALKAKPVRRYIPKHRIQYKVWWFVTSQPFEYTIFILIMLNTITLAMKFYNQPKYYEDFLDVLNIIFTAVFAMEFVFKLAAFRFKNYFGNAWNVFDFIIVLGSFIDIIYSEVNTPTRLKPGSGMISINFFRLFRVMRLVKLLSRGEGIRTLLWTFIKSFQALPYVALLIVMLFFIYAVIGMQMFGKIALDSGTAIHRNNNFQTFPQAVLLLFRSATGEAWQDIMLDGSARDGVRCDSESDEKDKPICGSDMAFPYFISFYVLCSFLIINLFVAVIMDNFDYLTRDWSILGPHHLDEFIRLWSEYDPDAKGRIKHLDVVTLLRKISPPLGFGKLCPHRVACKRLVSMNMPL
Summary of the method: (§1)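 Ba2+ currents through M-LVA and HVA Cav channels recorded by whole-cell clamp in cockroach DUM neurons at 20–23°C. Toxin applied for 10 min via a perfusion needle. Peak IBa measured relative to control. For activation, steps from Vh -90 mV to +70 mV in 10-mV increments at 0.1 Hz. P-P/4 leak subtraction; n = 3.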

[2] = system: Mus musculus; assay: Neurotoxicity against Mus musculus C57BL/6 (mouse) assessed as effect on behaviour at 500 pmol, icv; format: toxicity, organism-based; conditions: in vivo, icv_or_intrathecal
Summary of the method: (§2)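 Female C57BL/6 mice (~20 g) lightly anesthetized with diethylether. 5 µl of sample in BSA solution injected into the left cerebral ventricle. Posture, behavior and neurotoxic signs observed; n = 2.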

[3] = biological target: Voltage-gated sodium channel Nav1 alpha subunit (Periplaneta americana) (UniProt D0E0C1); assay: Inhibition of Nav channel in Periplaneta americana (American cockroach) DUM neurons assessed as effect on voltage-dependent activation at 330 nM measured at holding potential -90 mV depolarised to +70 mV with 10 mV increments for 10 min by whole cell patch clamp assay
Sequence of Voltage-gated sodium channel Nav1 alpha subunit (Periplaneta americana) (D0E0C1 as listed by the source): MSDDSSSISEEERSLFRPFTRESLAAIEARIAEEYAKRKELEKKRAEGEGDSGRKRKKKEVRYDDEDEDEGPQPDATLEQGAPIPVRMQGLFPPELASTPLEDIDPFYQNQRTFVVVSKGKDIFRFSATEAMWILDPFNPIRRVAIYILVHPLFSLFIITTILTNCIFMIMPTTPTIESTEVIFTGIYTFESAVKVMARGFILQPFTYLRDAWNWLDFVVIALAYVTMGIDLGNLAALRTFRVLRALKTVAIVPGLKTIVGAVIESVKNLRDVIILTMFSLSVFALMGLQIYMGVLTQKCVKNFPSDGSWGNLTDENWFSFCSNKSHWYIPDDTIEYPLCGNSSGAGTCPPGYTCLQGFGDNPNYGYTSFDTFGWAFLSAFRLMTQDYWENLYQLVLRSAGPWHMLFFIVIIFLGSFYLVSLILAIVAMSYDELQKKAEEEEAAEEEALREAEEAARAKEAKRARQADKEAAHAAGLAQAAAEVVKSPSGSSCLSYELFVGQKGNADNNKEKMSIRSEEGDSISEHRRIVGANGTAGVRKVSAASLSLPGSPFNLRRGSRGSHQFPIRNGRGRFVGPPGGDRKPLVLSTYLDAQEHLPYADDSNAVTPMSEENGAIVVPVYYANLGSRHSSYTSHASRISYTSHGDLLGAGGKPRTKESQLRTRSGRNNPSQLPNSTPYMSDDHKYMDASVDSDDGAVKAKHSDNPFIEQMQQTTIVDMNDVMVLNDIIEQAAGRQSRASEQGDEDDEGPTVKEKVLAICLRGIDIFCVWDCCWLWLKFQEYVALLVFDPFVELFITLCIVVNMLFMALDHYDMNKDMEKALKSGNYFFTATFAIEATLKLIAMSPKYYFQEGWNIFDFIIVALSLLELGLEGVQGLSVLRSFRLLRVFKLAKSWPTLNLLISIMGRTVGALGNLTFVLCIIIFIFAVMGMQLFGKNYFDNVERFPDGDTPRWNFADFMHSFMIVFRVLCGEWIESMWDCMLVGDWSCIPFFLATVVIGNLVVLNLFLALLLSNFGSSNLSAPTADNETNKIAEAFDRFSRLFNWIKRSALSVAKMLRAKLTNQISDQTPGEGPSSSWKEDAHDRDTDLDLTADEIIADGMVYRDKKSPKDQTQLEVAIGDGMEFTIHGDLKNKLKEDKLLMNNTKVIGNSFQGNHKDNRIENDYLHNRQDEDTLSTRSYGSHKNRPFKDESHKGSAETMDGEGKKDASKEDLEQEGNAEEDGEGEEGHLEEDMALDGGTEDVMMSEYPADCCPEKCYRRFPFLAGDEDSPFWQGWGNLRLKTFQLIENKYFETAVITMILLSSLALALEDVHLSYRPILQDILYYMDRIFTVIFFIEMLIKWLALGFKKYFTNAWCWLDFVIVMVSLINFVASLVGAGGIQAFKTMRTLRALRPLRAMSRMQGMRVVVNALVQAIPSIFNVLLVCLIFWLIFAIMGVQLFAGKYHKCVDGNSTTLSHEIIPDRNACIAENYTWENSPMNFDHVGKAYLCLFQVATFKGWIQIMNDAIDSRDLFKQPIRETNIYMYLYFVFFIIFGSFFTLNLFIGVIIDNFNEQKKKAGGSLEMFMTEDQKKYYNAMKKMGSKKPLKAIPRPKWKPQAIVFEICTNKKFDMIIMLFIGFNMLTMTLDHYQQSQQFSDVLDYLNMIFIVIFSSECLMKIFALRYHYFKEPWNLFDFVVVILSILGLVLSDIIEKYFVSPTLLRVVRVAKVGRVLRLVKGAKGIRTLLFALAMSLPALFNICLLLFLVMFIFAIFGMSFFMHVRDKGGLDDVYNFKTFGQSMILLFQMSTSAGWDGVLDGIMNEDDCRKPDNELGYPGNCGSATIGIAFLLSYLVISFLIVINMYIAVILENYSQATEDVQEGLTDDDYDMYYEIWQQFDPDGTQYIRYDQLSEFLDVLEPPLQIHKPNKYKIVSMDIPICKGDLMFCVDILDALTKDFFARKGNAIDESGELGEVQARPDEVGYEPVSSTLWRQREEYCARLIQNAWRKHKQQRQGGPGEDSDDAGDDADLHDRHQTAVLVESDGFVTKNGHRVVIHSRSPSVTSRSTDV
Summary of the method: (§3)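 Whole-cell voltage clamp of TTX-sensitive Na+ current in DUM neurons isolated from adult cockroaches and kept no longer than 24 h at 30°C. Bath (mM): NaCl 80, CsCl 5, CaCl2 1.8, TEA-Cl 50, 4-AP 5, HEPES 10, NiCl2 0.1, CdCl2 1, pH 7.4. Vh -90 mV; test pulse to -10 mV, or steps to +70 mV in 10-mV increments at 0.1 Hz. P-P/4 leak subtraction; 20–23°C.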

[4] = system: Gryllus bimaculatus; assay: Neurotoxicity against third-instar nymph stage of Gryllus bimaculatus (cricket) assessed as mortality at 1.1 nmol/g measured at 15 min; format: functional, organism-based
[5] = system: Mus musculus; assay: Neurotoxicity against Mus musculus C57BL/6 (mouse) assessed as effect on posture at 500 pmol, icv; format: toxicity, organism-based; conditions: in vivo, icv_or_intrathecal; summary of the method: as §2
[6] = biological target: Voltage-dependent calcium channel alpha-1 subunit (Blattella germanica) (UniProt O18323); assay: (§4) Inhibition of voltage-gated calcium channel Cav-mediated fast-transient current in Periplaneta americana (American cockroach) DUM neurons assessed as effect on voltage-dependent activation at 6 nM measured at holding potential -80 mV in 10 mV increments depolarized to +40 mV after 10 min by whole cell patch clamp assay in presence of CdCl2
Summary of the method: (§5)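 BK(Ca) current in DUM neurons with 5 mM 4-AP in the bath. Toxin perfused for 10 min or to equilibrium; then 1 mM CdCl2 plus 30 nM ChTx added, and the residual current subtracted. 100-ms steps from Vh -80 mV to +30 mV, or to +40 mV in 10-mV increments for I–V. Peak (fast-transient) and 100-ms (late) amplitudes measured. IC50 from logistic fit; n = 3–6.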

[7] = Reversible inhibition of Potassium channel Kv in Periplaneta americana (American cockroach) DUM neurons at 330 nM measured at holding potential -90 mV depolarized to +30 mV after 10 min by whole cell patch clamp assay relative to control
[8] = system: Gryllus bimaculatus; assay: Neurotoxicity against third-instar nymph stage of Gryllus bimaculatus (cricket) assessed as paralysis at 1.1 nmol/g measured within 5 min; format: functional, organism-based
[9] = Inhibition of delayed rectifier potassium channel IK(DR) in Periplaneta americana (American cockroach) DUM neurons assessed as effect on voltage-dependent activation at 330 nM measured at holding potential -90 mV depolarized to +40 mV with 100 ms increments after 10 min by whole cell voltage clamp …
[10] = biological target: Voltage-dependent calcium channel alpha-1 subunit (Blattella germanica) (UniProt O18323); assay: as §4, with “late-sustained” for “fast-transient”; summary of the method: as §5
[11] = biological target: Voltage-dependent calcium channel alpha-1 subunit (Blattella germanica) (UniProt O18323); assay: Inhibition of high voltage activated Cav channel in Periplaneta americana (American cockroach) DUM neurons assessed as effect on voltage-dependent activation at 330 nM measured at holding potential -90 mV depolarized to +70 mV with 10 mV increments after 10 min by whole cell patch clamp assay; summary of the method: as §1
[12] = biological target: Voltage-dependent calcium channel alpha-1 subunit (Blattella germanica) (UniProt O18323); assay: Inhibition of voltage-gated calcium channel Cav-mediated fast-transient current in Periplaneta americana (American cockroach) DUM neurons assessed as measured at holding potential -80 mV depolarized to +40 mV after 10 min by whole cell patch clamp assay in presence of CdCl2; summary of the method: as §5
[13] = Inhibition of transient A type potassium channel IK(A) in Periplaneta americana (American cockroach) DUM neurons at 330 nM measured at holding potential -90 mV depolarized to +30 mV after 10 min by whole cell patch clamp assay in presence of CdCl2 and ChTx
[14] = Inhibition of delayed rectifier potassium channel IK(DR) in Periplaneta americana (American cockroach) DUM neurons at 330 nM measured at holding potential -90 mV depolarized to +30 mV after 10 min by whole cell voltage clamp assay in presence of CdCl2 and ChTx relative to control
[15] = Inhibition of transient A type potassium channel IK(A) in Periplaneta americana (American cockroach) DUM neurons assessed as effect on voltage-dependent activation at 330 nM measured at holding potential -90 mV depolarized to +40 mV with 100 ms increments after 10 min by whole cell patch clamp …
[16] = biological target: Voltage-dependent calcium channel alpha-1 subunit (Blattella germanica) (UniProt O18323); assay: Inhibition of voltage-gated calcium channel Cav-mediated late-sustained current in Periplaneta americana (American cockroach) DUM neurons assessed as measured at holding potential -80 mV depolarized to +40 mV after 10 min by whole cell patch clamp assay in presence of CdCl2; summary of the method: as §5
[17] = biological target: Voltage-dependent calcium channel alpha-1 subunit (Blattella germanica) (UniProt O18323); assay: as §4, with “25” for “6”; summary of the method: as §5
[18] = biological target: Voltage-dependent calcium channel alpha-1 subunit (Blattella germanica) (UniProt O18323); assay: Inhibition of mid-low voltage activated Cav channel in Periplaneta americana (American cockroach) DUM neurons assessed as reduction in barium current at 330 nM measured at holding potential -90 mV depolarized to -20 mV after 10 min by whole cell patch clamp assay relative to control; summary of the method: as §1
[19] = biological target: Voltage-dependent calcium channel alpha-1 subunit (Blattella germanica) (UniProt O18323); assay: Inhibition of high voltage activated Cav channel in Periplaneta americana (American cockroach) DUM neurons assessed as reduction in barium current at 330 nM measured at holding potential -90 mV depolarized to +30 mV after 10 min by whole cell patch clamp assay relative to control; summary of the method: as §1
[20] = biological target: Voltage-dependent calcium channel alpha-1 subunit (Blattella germanica) (UniProt O18323); assay: as §4, with “late-sustained” for “fast-transient”, “25” for “6”
[21] = biological target: Voltage-gated sodium channel Nav1 alpha subunit (Periplaneta americana) (UniProt D0E0C1); assay: Inhibition of Nav channel in Periplaneta americana (American cockroach) DUM neurons assessed as remaining activity at 330 nM measured at holding potential -90 mV depolarized to -10 mV after 10 min by whole cell patch clamp assay relative to control; summary of the method: as §3

| inhibition [1] | inhibition [3] | inhibition [7] | inhibition [9] | inhibition [11] | inhibition [12] | inhibition [13] | inhibition [14] | inhibition [15] | inhibition [16] | SMILES | Activity [2] | Activity [4] | Activity [5] | Activity [8] | also measured |
| --- | --- | --- | --- | --- | --- | --- | --- | --- | --- | --- | --- | --- | --- | --- | --- |
| inactive | inactive | Active | inactive | inactive | Dose-dependent effect | Active | 31% | inactive | Dose-dependent effect | CSCC[C@@H]1NC(=O)[C@H](CC(=O)O)NC(=O)[C@H](CCC(=O)O)NC(=O)[C@@H]2CSSC[C@H](NC(=O)[C@@H](N)Cc3ccc(O)cc3)C(=O)N[C@@H](CCC(N)=O)C(=O)N[C@@H](CCCCN)C(=O)N[C@@H](Cc3ccccc3)C(=O)N[C@@H](CC(C)C)C(=O)N[C@@H](Cc3c[nH]c4ccccc34)C(=O)N[C@@H]([C@@H](C)O)C(=O)N[C@H]3CSSC[C@H](NC(=O)[C@H](C(C)C)NC1=O)C(=O)N[C@@H](CCC(=O)O)C(=O)N[C@@H](CC(C)C)C(=O)N[C@@H](Cc1c[nH]c4ccccc14)C(=O)N[C@H](C(=O)N[C@@H](CCCCN)C(=O)N[C@@H](CC(C)C)C(=O)N[C@@H](CCC(=O)O)C(=O)N[C@@H](CCCCN)C(=O)O)CSSC[C@H](NC(=O)[C@H](CCCCN)NC(=O)[C@H](CCCNC(=N)N)NC(=O)[C@H](CCC(=O)O)NC(=O)[C@H]([C@@H](C)O)NC(=O)[C@H](CC(=O)O)NC3=O)C(=O)N2 (H-YCQKFLWTCDTERKCCEDMVCELWCKLEK-OH; disulfide 2-16, 9-21, 15-25) | Non-toxic | Active | Non-toxic | Active | inhibition [6]: inactive; inhibition [10]: inactive |
| inactive | inactive | Active | inactive | inactive | Dose-dependent effect | inactive | inactive | inactive | Dose-dependent effect | CSCC[C@@H]1NC(=O)[C@H](CC(=O)O)NC(=O)[C@H](CCC(=O)O)NC(=O)[C@@H]2CSSC[C@H](NC(=O)[C@@H](N)Cc3ccc(O)cc3)C(=O)N[C@@H](CCC(N)=O)C(=O)N[C@@H](CCCCN)C(=O)N[C@@H](Cc3ccccc3)C(=O)N[C@@H](CC(C)C)C(=O)N[C@@H](Cc3c[nH]c4ccccc34)C(=O)N[C@@H]([C@@H](C)O)C(=O)N[C@H]3CSSC[C@H](NC(=O)[C@H](C(C)C)NC1=O)C(=O)N[C@@H](CCC(=O)O)C(=O)N[C@@H](CC(C)C)C(=O)N[C@@H](Cc1c[nH]c4ccccc14)C(=O)N[C@H](C(=O)N[C@@H](CCCCN)C(=O)N[C@@H](Cc1ccc(O)cc1)C(=O)N[C@@H](CCCCN)C(=O)N[C@@H](CCC(=O)O)C(=O)O)CSSC[C@H](NC(=O)[C@H](CCCCN)NC(=O)[C@H](CCCNC(=N)N)NC(=O)[C@H](CCC(=O)O)NC(=O)[C@H]([C@@H](C)O)NC(=O)[C@H](CC(=O)O)NC3=O)C(=O)N2 (H-YCQKFLWTCDTERKCCEDMVCELWCKYKE-OH; disulfide 2-16, 9-21, 15-25) | Non-toxic | Active | Non-toxic | Active | inhibition [17]: inactive; inhibition [18]: 10%; inhibition [19]: 7%; inhibition [20]: inactive; Activity [21]: 92% |
